Results of several laboratories.
Each line is one published result; the experiments were not run side by side.
Medium: plasma
Route: oral

Compound	host	dose	setting	Vd/F
C[C@@]1(c2cc(NC(=O)c3ccc(C#N)cn3)ccc2F)C=CSC(N)=N1	human	30 mg	single dose	276 L
c1cnc2ccc(Nc3nc(NC4CC4)c4nc[nH]c4n3)cc2c1	human	400 mg/m²	patients	546 L
COc1cc(C(=O)NC2CCN(C)CC2)c(F)cc1Nc1ncc(C(F)(F)F)c(Oc2cccc3c2C(=O)N(C)C3)n1	human	100 mg	single dose, patients	236 L
CC(C)(Sc1ccncc1-c1ccc(C#N)c2ccccc12)C(=O)O	male human	20 mg	single dose, fed, healthy volunteers	531 L
C[C@@H](c1ccc2nccn2c1)n1nnc2ncc(-c3cnn(C)c3)nc21	human	600 mg	–	506 L
CCOc1cc2ncc(C#N)c(Nc3ccc(OCc4ccccn4)c(Cl)c3)c2cc1NC(=O)/C=C/[C@H]1CCCN1C	human	80 mg	single dose	4110 L
CCOc1cc([C@@H](CS(C)(=O)=O)N2C(=O)c3cccc(NC(C)=O)c3C2=O)ccc1OC	human	30 mg	single dose, healthy volunteers	141 L
Cc1cc(Nc2cc(N3CCN(C)CC3)nc(/C=C/c3ccccc3)n2)n[nH]1	human	200 mg/m²	patients	2280 L
CCOc1ccc(Cc2cc([C@@H]3O[C@H](CO)[C@@H](O)[C@H](O)[C@H]3O)ccc2Cl)cc1	human	10 mg	multiple doses, steady state	320 L
CO[C@H]1CC[C@H](N2C(=O)CNc3ncc(-c4ccc(C(C)(C)O)nc4)nc32)CC1	human	15 mg	patients	192 L
N#CN1C[C@H](n2nc(-c3ccc(Oc4ccc(Cl)cn4)cc3)c(C(N)=O)c2N)CCC12CC2	human	600 mg	fed	1230 L
COc1ccc([C@@H]2CN(C(=O)[C@@H](O)CO)C[C@@]2(C)[C@@H](C)O)cc1OC1CN(c2ccc(C)cn2)C1	human	0.1 mg	single dose, healthy volunteers	23.8 L
